Published values of several laboratories.
Protocols differ between the studies behind these lines.
Target: TGF-beta receptor type-2 (TGFBR2, Homo sapiens, UniProt P37173)

| Structure (SMILES) | assay | conditions | endpoint | result |
| --- | --- | --- | --- | --- |
| CC(C)(C)c1cc(C=C(C#N)C#N)cc(Br)c1O | enzyme activity, inhibitor | 0.5 µM | remaining activity | 93.8% |
| Cc1nn(C)cc1-c1nc2c(N3CCN(Cc4ccc(Cl)cc4)CC3)c(Cl)cnc2[nH]1 | binding, competition with immobilised ligand | 1 µM | remaining binding | 100% |
| Nc1ncc(-c2nc(N3CCOCC3)nc(N3CCOCC3)n2)c(C(F)F)n1 | cell-free assay, competition with immobilised ligand | 10 µM | remaining binding | 69% |
| N#CC1(c2ccccn2)CCN(Cc2cc(C(=O)O)c(=O)n3ccccc23)CC1 | cell-free assay, competition with immobilised ligand | 1 µM | remaining binding | 93% |
| O=c1[nH]c2ccccc2n1C1CCN(Cc2ccc(-c3[nH]c4cc5ncnc5cc4nc3-c3ccccc3)cc2)CC1 | cell-free assay | 0.5 µM | remaining signal | 95.5% |
| Cn1cncc1[C@](O)(COc1ccc(C#N)cc1-c1ccc(OC(F)(F)F)cc1)c1ccc(C#N)cc1 | cell-free assay, competition with immobilised ligand | 1 µM | remaining binding | 100% |
| COc1cc(Nc2ncc(F)c(Nc3ccc4c(n3)NC(=O)C(C)(C)O4)n2)cc(OC)c1OC | binding | 10 µM | inhibition | 75% |
| COc1ncccc1-c1cnn2ccc(N3CCN(C(=O)OC(C)C)CC3)nc12 | binding, competition with immobilised ligand | 1 µM | remaining binding | 100% |
